Assay [1] has as its target T1, Peroxisome proliferator-activated receptor gamma (Homo sapiens, UniProt P37231).
T1 sequence (P37231 whole entry): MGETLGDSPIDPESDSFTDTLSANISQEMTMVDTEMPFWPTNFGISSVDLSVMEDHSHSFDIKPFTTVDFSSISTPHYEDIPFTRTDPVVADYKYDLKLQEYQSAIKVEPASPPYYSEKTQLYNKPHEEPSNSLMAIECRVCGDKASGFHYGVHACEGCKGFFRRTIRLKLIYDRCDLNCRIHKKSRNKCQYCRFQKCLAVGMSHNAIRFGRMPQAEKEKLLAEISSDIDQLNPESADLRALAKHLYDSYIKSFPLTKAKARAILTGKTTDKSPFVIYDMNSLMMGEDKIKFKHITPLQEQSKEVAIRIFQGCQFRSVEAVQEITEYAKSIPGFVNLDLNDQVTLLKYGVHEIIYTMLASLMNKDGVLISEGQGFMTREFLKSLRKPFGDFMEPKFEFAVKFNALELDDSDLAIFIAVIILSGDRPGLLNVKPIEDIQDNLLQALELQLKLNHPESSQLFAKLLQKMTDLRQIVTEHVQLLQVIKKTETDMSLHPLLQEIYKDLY
The experiment in a line: (§1) Agonist activity at PPARgamma expressed in human HCA7 cells assessed as induction of peroxisome proliferator response element after 12 hrs by luciferase reporter assay. The assay is classed as functional, cell-based.

Assay [2] has as its target Prostaglandin G/H synthase 1 (Homo sapiens) (UniProt P23219). The experiment in a line: Inhibition of cyclooxygenase 1 upto 4 uM.
In assay [3] the target is T2, Peroxisome proliferator-activated receptor gamma (Homo sapiens) (UniProt P37231).
T2 sequence (whole entry): T1 sequence (P37231 whole entry)
The experiment in a line: Stimulation of PPARgamma binding to P32-labeled peroxisome proliferator response element in human HCA7 cells nuclear extracts after 30 mins by electrophoretic mobility shift assay. In kind it is cell-based. The gist of the method:
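HCA7 cells treated with vehicle or 0.1–1 μM for 30 min, then nuclear extracts prepared. 5 μg nuclear protein preincubated 10 min at 25 °C in HEPES pH 7.9, glycerol, BSA, poly(dI·dC). 32P-labeled PPRE oligonucleotide added for 20 min at 25 °C. Specificity checked by 100-fold unlabeled or mutant competitor and PPARγ antibody supershift. Run on 4% native PAGE, read by autoradiography.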
In general terms: Mobility shift assays separate free from complexed probe on a gel.

Assay [4] has as its target T2, Peroxisome proliferator-activated receptor gamma (Homo sapiens). The experiment in a line: Agonist activity at PPARgamma in human HCA7 cells assessed as induction of L-FABP expression after 24 hrs by Western blotting in presence of GW-9662. In kind it is functional, cell-based. The method, boiled down: (§2)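 HCA7 cells given vehicle, the agonist, the antagonist alone, or both together for 24 h. Lysate protein 100 μg/lane on 12.5% SDS-PAGE, transferred to nitrocellulose. Immunoblot probed for L-FABP, aP2 and β-actin with ECL detection.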
(A western blot detects proteins with antibodies after separation by electrophoresis.)

For assay [5] the target is unchanged. The experiment in a line: Displacement of [3H]troglitazone from human PPARgamma ligand binding domain expressed in Escherichia coli by scintillation proximity assay. The gist of the method: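 His-tagged human PPARγ-LBD from E. coli, biotinylated and bound to streptavidin SPA beads. Competition against 50 nM 3H-troglitazone with rising unlabeled compound. Buffer 50 mM HEPES pH 7, 50 mM KCl, 5 mM CHAPS, BSA, no dithiothreitol.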
For orientation: Displacement assays read how much labelled ligand stays bound in the presence of the test substance.

The target is the same in assay [6]. Described as §1. The assay is classed as functional, cell-based.
The target in assay [7] is T3, Peroxisome proliferator-activated receptor delta (Homo sapiens) (UniProt Q03181).
T3 sequence (whole entry): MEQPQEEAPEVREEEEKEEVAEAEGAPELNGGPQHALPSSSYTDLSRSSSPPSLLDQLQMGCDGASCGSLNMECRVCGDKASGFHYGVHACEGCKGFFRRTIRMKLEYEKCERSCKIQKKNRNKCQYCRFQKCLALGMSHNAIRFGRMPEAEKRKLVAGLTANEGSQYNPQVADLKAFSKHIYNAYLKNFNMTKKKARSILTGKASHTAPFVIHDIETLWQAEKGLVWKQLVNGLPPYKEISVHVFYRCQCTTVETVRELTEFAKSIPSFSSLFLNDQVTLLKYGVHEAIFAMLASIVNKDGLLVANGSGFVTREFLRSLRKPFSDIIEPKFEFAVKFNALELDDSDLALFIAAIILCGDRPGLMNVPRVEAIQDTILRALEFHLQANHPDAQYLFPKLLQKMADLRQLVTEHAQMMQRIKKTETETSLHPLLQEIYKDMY
The experiment in a line: Agonist activity at PPARdelta in human HCA7 cells expressing shRNA assessed as induction of peroxisome proliferator response element at 1 uM after 12 hrs by luciferase reporter assay. In kind it is functional, cell-based. The gist of the method: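 Stable HCA7 lines made by nucleofection with control shRNA or shRNAs to PPARγ, α or δ, then puromycin-selected; silencing checked by immunoblot. Cells transfected with 1.8 μg PPRE-luciferase plus 0.2 μg pSVβgal (Lipofectamine 2000). Medium change after 6 h, growth medium for 16 h, then 1 μM compound serum-free for 12 h. Luciferase normalized to β-galactosidase; n = 6.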

Assay [8] deals with T2, Peroxisome proliferator-activated receptor gamma (Homo sapiens). The experiment in a line: Agonist activity at PPARgamma in human HCA7 cells assessed as induction of aP2 expression after 24 hrs by Western blotting. In kind it is functional, cell-based. The method, boiled down: (§3)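 HCA7 cells (DMEM, 10% FBS) treated 0–1 μM for 24 h. Lysates made in Tween 20/protease-inhibitor buffer, sonicated and cleared at 10000g. Protein measured by BCA, 100 μg/lane run on 12.5% SDS-PAGE. Blotted to nitrocellulose, probed for L-FABP, aP2 and β-actin, HRP secondary with ECL detection.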

Another assay relates to 3T3-L1. The experiment in a line: Induction of triglyceride accumulation in mouse 3T3L1 cells at 1 uM after 48 hrs. The assay is classed as functional, cell-based. The method, boiled down: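 Mouse 3T3-L1 cells in DMEM with 10% calf serum, grown to 60% confluence. Differentiation started with 0.1% IBMX plus 1.0% dexamethasone for 48 h. Then 2 days in growth medium with 10 μg/mL human insulin plus compound, then fresh growth medium for 48 h. Lipid droplets stained with Oil Red O and imaged at 200×.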

Assay [9] addresses T2, Peroxisome proliferator-activated receptor gamma (Homo sapiens). The experiment in a line: Agonist activity at PPARgamma in human HCA7 cells assessed as induction of aP2 expression after 24 hrs by Western blotting in presence of GW-9662. The assay is classed as functional, cell-based. The gist of the method: as §2
Assay [10] shares this target. The experiment in a line: Agonist activity at PPARgamma in human HCA7 cells assessed as induction of L-FABP expression after 24 hrs by Western blotting. In kind it is functional, cell-based. The method, boiled down: as §3
Assay [11] shares this target. The experiment in a line: Agonist activity at PPARgamma in human HCA7 cells expressing shRNA assessed as induction of peroxisome proliferator response element at 1 uM after 12 hrs by luciferase reporter assay. The assay is classed as functional, cell-based. The gist of the method:
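HCA7 lines stably carrying control or PPARγ/α/δ shRNA (nucleofection, puromycin selection). Cells at 40% confluence co-transfected with 1.8 μg PPRE-luciferase and 0.2 μg pSVβgal using Lipofectamine 2000. After 6 h, growth medium for 16 h, then 12 h compound in serum-free medium. Luciferase normalized to β-galactosidase; means, SD, n = 6; Student's t test.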

The target of assay [12] is T3, Peroxisome proliferator-activated receptor delta (Homo sapiens). The experiment in a line: Agonist activity at PPARdelta in human HCA7 cells assessed as induction of peroxisome proliferator response element at 1 uM after 12 hrs by luciferase reporter assay. In kind it is functional, cell-based. The gist of the method: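 HCA7 human colon cancer cells (which express PPARα, δ and γ) grown in DMEM with 10% FBS to 40% confluence. Transfected with 1.8 μg PPRE-luciferase plus 0.2 μg pSVβgal using Lipofectamine 2000. After 6 h, growth medium for 16 h, then compound in serum-free medium for 12 h. Luciferase normalized to β-galactosidase; n = 6.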

Structures are written as SMILES. Activity calls are given as the source filed them. The calls are words filed in the database; no cut-off is given here.

Sequence of Prostaglandin G/H synthase 1 (Homo sapiens) (P23219 whole entry): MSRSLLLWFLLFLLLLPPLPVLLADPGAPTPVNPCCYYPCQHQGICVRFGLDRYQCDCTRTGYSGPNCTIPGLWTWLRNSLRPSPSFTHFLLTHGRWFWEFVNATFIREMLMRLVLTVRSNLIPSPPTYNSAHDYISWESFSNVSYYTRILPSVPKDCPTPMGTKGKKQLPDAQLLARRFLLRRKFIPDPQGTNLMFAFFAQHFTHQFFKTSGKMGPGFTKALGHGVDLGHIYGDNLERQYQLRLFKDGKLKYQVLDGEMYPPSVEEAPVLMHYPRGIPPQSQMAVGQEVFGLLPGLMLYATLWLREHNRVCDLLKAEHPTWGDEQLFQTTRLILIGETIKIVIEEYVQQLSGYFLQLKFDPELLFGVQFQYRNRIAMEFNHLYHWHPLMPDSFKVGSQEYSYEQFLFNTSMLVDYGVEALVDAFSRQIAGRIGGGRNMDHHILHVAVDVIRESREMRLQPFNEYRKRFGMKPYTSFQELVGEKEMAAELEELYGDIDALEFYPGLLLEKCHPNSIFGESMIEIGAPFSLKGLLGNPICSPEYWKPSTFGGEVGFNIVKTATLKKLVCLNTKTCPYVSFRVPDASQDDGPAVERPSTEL

The EC50 is the concentration needed to bring the measured effect to its halfway point. On to `CSc1ccc(/C=C2\C=C(CC(=O)O)c3cc(F)ccc32)cc1`, for which the EC50 in [1] was determined as 700 nM. Further, the result in assay [2] was inactive.
The corresponding values for `C#Cc1ccc(/C=C2\C=C(CC(=O)O)c3cc(F)ccc32)cc1` are 1100 nM and “inactive”.
For `O=C(O)CC1=C/C(=C\c2ccc(SC(F)(F)F)cc2)c2ccc(F)cc21`, the EC50 in assay [1] came to 200 nM. In addition, the outcome in assay [2] was inactive.
The corresponding values for `O=C(O)CC1=C/C(=C\c2ccc(C(F)(F)F)cc2)c2ccc(F)cc21` are 2500 nM and “inactive”.
On to `COc1ccc(/C=C2\C=C(CC(=O)O)c3cc(F)ccc32)cc1`, for which the EC50 in [1] was determined as 1300 nM. The outcome in assay [2] was inactive.
For the compound `CSc1ccc(-c2ccc(/C=C3\C=C(CC(=O)O)c4cc(F)ccc43)cc2)cc1`, the EC50 in [1] worked out at 1500 nM. The outcome in [2] was inactive.
Take `O=C(O)CC1=C/C(=C\c2cccc3cccnc23)c2ccc(F)cc21`: in assay [1], the EC50 is 1500 nM. For the same compound, the result in [2] was inactive.
The corresponding values for `CS(=O)(=O)c1ccc(/C=C2\C=C(CC(=O)O)c3cc(F)ccc32)cc1` are above 10000 nM and “inactive”.
With `O=C(O)CC1=C/C(=C\c2ccc(-c3ccccc3)cc2)c2ccc(F)cc21`, the EC50 in assay [1] is 100 nM. In addition, the result in assay [2] was inactive.
The corresponding values for `C[S+]([O-])c1ccc(/C=C2\C=C(CC(=O)O)c3cc(F)ccc32)cc1` (stereo unspecified) are above 10000 nM and “inactive”.
As for `O=C(O)CC1=C/C(=C\c2ccc(F)c3ccccc23)c2ccc(F)cc21`, in [1], the EC50 worked out at 100 nM. The result in assay [2] was inactive.
The corresponding values for `O=C(O)CC1=C/C(=C\c2ccccc2)c2ccc(F)cc21` are 1700 nM and “inactive”.
As to `[N-]=[N+]=NCc1ccc(/C=C2\C=C(CC(=O)O)c3cc(F)ccc32)cc1`, the concentration giving a half-maximal response (EC50) in [1] is 900 nM. For the same compound, the result in assay [2] was inactive.
Regarding `CSc1ccc(/C=C2/C(C)=C(CC(=O)O)c3cc(F)ccc32)cc1`, in assay [2], the result was inactive.
`O=C(O)CC1=C/C(=C\c2ccc3nccnc3c2)c2ccc(F)cc21`: the EC50 in assay [1] is above 10000 nM. Besides, the outcome in assay [2] was inactive.
The corresponding values for `Cc1ccc(/C=C2\C=C(CC(=O)O)c3cc(F)ccc32)cc1` are 2400 nM and “inactive”.
The corresponding values for `O=C(O)CC1=C/C(=C\c2ccc(Br)cc2)c2ccc(F)cc21` are 1100 nM and “inactive”.
With `O=C(O)CC1=C/C(=C\c2cccc3ccccc23)c2ccc(F)cc21`, the outcome (in [3]; in assay [5]; in assay [8]; in the assay with 3T3-L1; in [10]; in [12]) was Active. The result in [4], in assay [7], in [9], in [2] and in assay [11] was inactive. In assay [6], the Activity result was “Dose-dependent effect”. For the same compound, the EC50 in assay [1] was determined as 100 nM.
As for `CC(C)(C)Oc1ccc(/C=C2\C=C(CC(=O)O)c3cc(F)ccc32)cc1`, the EC50 in assay [1] amounted to 1900 nM. Besides, in [2], the result was inactive.
Take `O=C(O)CC1=C/C(=C\c2ccc(-c3ccc(F)cc3F)cc2)c2ccc(F)cc21`: the EC50 in assay [1] came to 100 nM. In [2], the result was inactive.
The corresponding values for `O=C(O)CC1=C/C(=C\c2ccc(C(=O)O)cc2)c2ccc(F)cc21` are above 10000 nM and “inactive”.
The corresponding values for `O=C(O)CC1=C/C(=C\c2ccc3ccccc3c2)c2ccc(F)cc21` are 1200 nM and “inactive”.
As to `O=C(O)CC1=CCc2ccc(F)cc21`, in assay [1], the EC50 was above 10000 nM. Further, the result in assay [2] was inactive.

(Values after ChEMBL document CHEMBL1156567, “Sulindac derivatives that activate the peroxisome proliferator-activated receptor gamma but lack cyclooxygenase inhibition” (J Med Chem, 2008).)
